Source: ChEMBL document CHEMBL1949593, “Stilbene-chalcone hybrids: design, synthesis, and evaluation as a new class of antimalarial scaffolds that trigger cell death through stage specific apoptosis” (J Med Chem, 2012)
Active and inactive are the calls of the source. No cut-off for these calls is given here.

Columns and labels:
Plasmodium falciparum [1] = assay: Growth inhibition of chloroquine-sensitive Plasmodium falciparum 3D7 schizonts at 10 uM treated for 8 hrs following washout incubated for 48 hrs in drug free medium by Giemsa staining; type: functional, organism-based
In short: (§1)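 Highly synchronized 3D7 cultures were exposed by stage: rings 48 h, trophozoites 24 h, schizonts 8 h. After a media wash, cultures grew 48 h in drug-free complete RPMI, in triplicate. Giemsa smears were read by counting 3000 cells per stage; pycnotic parasites were scored nonviable. Inhibition is percent of drug-free control.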

Plasmodium falciparum [2] = assay: Antimalarial activity against chloroquine-sensitive Plasmodium falciparum 3D7 assessed as inhibition of schizonts growth at 10 uM treated for 8 hrs followed by washout measured after 48 hrs by Giemsa staining; type: functional, organism-based
In short: (§2)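 Highly synchronized 3D7 schizonts were exposed to drug for 8 h under normal culture conditions, alongside untreated controls. After a media wash, cultures were incubated for 48 h with or without drug. Giemsa-stained thin smears were examined microscopically for parasitemia and stage, and compared with control.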

Plasmodium falciparum [3] = assay: Antimalarial activity against ring stage chloroquine-resistant Plasmodium falciparum Dd2 infected in human O positive erythrocytes after 48 hrs by SYBR green 1 fluorescence assay; type: functional, organism-based; conditions: Dd2, 48 h
In short: (§3)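 Ring-stage cultures were sorbitol-synchronized in O+ human erythrocytes in RPMI 1640 with 0.5% Albumax, hypoxanthine and gentamicin, then plated at 2% hematocrit and 1% parasitemia. Drugs were tested at 0–100 μM (final DMSO 0.4%) in triplicate for 48 h at 37 °C under 5% O2/5% CO2/90% N2. Read-out was SYBR Green I (ex 497/em 520 nm). IC50 was read visually as 50% growth inhibition, with chloroquine as control.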

Plasmodium falciparum [4] = assay: Antimalarial activity against ring stage chloroquine-sensitive Plasmodium falciparum 3D7 infected in human O positive erythrocytes after 48 hrs by SYBR green 1 fluorescence assay; type: functional, organism-based; conditions: 3D7, 48 h
In short: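 P. falciparum 3D7 in O+ human erythrocytes in complete RPMI with Albumax at 37 °C under 5% O2/5% CO2. Culture was sorbitol-synchronized to rings and plated at 2% hematocrit, 1% parasitemia. Drug range was 0–100 μM with 0.4% final DMSO, in triplicate. After 48 h, SYBR Green I fluorescence was read (ex 497/em 520 nm). IC50 was taken by visual matching of 50% growth inhibition.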

[5] = Resistance index, ratio of IC50 for ring stage chloroquine-resistant Plasmodium falciparum INDO to IC50 for ring stage chloroquine-sensitive Plasmodium falciparum 3D7; type: functional
[6] = Inhibition of Plasmodium falciparum falcipain-2 using benzyloxycarbonyl-Phe-Arg-7-amino-4-methyl coumarin hydrochloride as substrate preincubated for 10 mins prior substrate addition by fluorimetric assay
In short: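 Recombinant falcipain-2 (2 μg) was preincubated 10 min at room temperature with or without compound, in triplicate. Buffer was 100 mM sodium acetate pH 5.5 with 10 mM DTT and 1% final DMSO. Z-Phe-Arg-AMC was then added at 10 μM final. AMC release was read at ex 355/em 460 nm. IC50 was taken by visual matching of 50% inhibition.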

Plasmodium falciparum [7] = assay: Induction of apoptosis in ring stage chloroquine-sensitive Plasmodium falciparum 3D7 assessed as chromatin fragmentation at 10 uM at 18 hrs by Hoechst 33342 staining; type: functional, organism-based
Plasmodium falciparum [8] = assay: Reduction in parasitemia of ring stage chloroquine-sensitive Plasmodium falciparum 3D7 at 10 uM after 48 hrs by Giemsa staining; type: functional, organism-based
Plasmodium falciparum [9] = assay: Induction of apoptosis in chloroquine-sensitive Plasmodium falciparum 3D7 trophozoites assessed as chromatin fragmentation at 10 uM at 18 hrs by Hoechst 33342 staining; type: functional, organism-based
In short: (§4)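 3D7 trophozoite cultures were treated 18 or 24 h, and ring cultures 24, 42 or 48 h. Parasites were stained with Hoechst 33342 for 10 min at room temperature, washed with PBS, and smeared. Condensed or fragmented chromatin (blue, 460 nm) was viewed by fluorescence microscopy.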

Plasmodium falciparum [10] = assay: Antimalarial activity against ring stage chloroquine-resistant Plasmodium falciparum INDO infected in human O positive erythrocytes after 48 hrs by SYBR green 1 fluorescence assay; type: functional, organism-based; in short: as §3
Plasmodium falciparum [11] = assay: Induction of internucleosomal fragmentation in chloroquine-sensitive Plasmodium falciparum 3D7 trophozoites at 10 uM at 24 hrs by Hoechst 33342 staining; type: functional, organism-based; in short: as §4
Plasmodium falciparum [12] = assay: Growth inhibition of chloroquine-sensitive Plasmodium falciparum 3D7 trophozoites at 10 uM treated for 24 hrs followed by washout measured after 48 hrs by Giemsa staining; type: functional, organism-based; in short: as §1
Plasmodium falciparum [13] = assay: Induction of apoptosis in chloroquine-sensitive Plasmodium falciparum 3D7 trophozoites assessed as chromatin condensation at 10 uM at 18 hrs by Hoechst 33342 staining; type: functional, organism-based; in short: as §4
Plasmodium falciparum [14] = assay: Growth inhibition of chloroquine-sensitive Plasmodium falciparum 3D7 trophozoites at 10 uM treated for 24 hrs following washout incubated for 48 hrs in drug free medium by SYBR green 1-based fluorescence assay; type: functional, organism-based
In short: (§5)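 Stage-specific exposure of synchronized 3D7: rings 48 h, trophozoites 24 h, schizonts 8 h. Drug was removed by media wash and cultures grew 48 h drug-free, in a separate triplicate set. Growth was read by SYBR Green I fluorescence and expressed as percent inhibition relative to drug-free control.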

Plasmodium falciparum [15] = assay: Inhibition of RBC invasion of chloroquine-sensitive Plasmodium falciparum 3D7 schizonts at 10 uM treated for 8 hrs followed by washout measured after 48 hrs by Giemsa staining; type: functional, organism-based; in short: as §2
Plasmodium falciparum [16] = assay: Induction of apoptosis in chloroquine-sensitive Plasmodium falciparum 3D7 trophozoites assessed as disruption of mitochondrial membrane potential at 10 uM by JC-1 staining; type: functional, organism-based
In short: (§6)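 3D7 ring cultures were treated 24, 42 or 48 h, and trophozoite cultures 18 or 24 h. Parasites were stained with JC-1 for 20 min at 37 °C and viewed as wet mounts by fluorescence microscopy. Red-orange aggregate signal (590 nm) indicates intact ΔΨm; green monomer signal (525 nm) indicates dissipation.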

Plasmodium falciparum [17] = assay: Antimalarial activity against chloroquine-sensitive Plasmodium falciparum 3D7 assessed as merozoites egress at 10 uM treated for 8 hrs followed by washout measured after 48 hrs by Giemsa staining; type: functional, organism-based; in short: as §2
Plasmodium falciparum [18] = assay: Growth inhibition of ring stage chloroquine-sensitive Plasmodium falciparum 3D7 at 10 uM treated for 48 hrs following washout incubated for 48 hrs in drug free medium by Giemsa staining; type: functional, organism-based; in short: as §1
Plasmodium falciparum [19] = assay: Induction of apoptosis in ring stage chloroquine-sensitive Plasmodium falciparum 3D7 assessed as chromatin condensation at 10 uM at 18 hrs by Hoechst 33342 staining; type: functional, organism-based
Plasmodium falciparum [20] = assay: Growth inhibition of chloroquine-sensitive Plasmodium falciparum 3D7 schizonts at 10 uM treated for 8 hrs following washout incubated for 48 hrs in drug free medium by SYBR green 1-based fluorescence assay; type: functional, organism-based; in short: as §5
[21] = Resistance index, ratio of IC50 for ring stage chloroquine-resistant Plasmodium falciparum Dd2 to IC50 for ring stage chloroquine-sensitive Plasmodium falciparum 3D7; type: functional
Plasmodium falciparum [22] = assay: Induction of internucleosomal fragmentation in ring stage chloroquine-sensitive Plasmodium falciparum 3D7 at 10 uM at 24 hrs by Hoechst 33342 staining; type: functional, organism-based; in short: as §4
[23] = Therapeutic index, ratio of IC50 for human HeLa cells to IC50 for ring stage chloroquine-sensitive Plasmodium falciparum 3D7; type: cell-based; conditions: read-out: Ratio IC50
In short: (§7)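 HeLa or L929 fibroblasts were seeded at 10^4 cells per well in RPMI with 10% FBS, left overnight, then exposed 24 h at 37 °C, 5% CO2. MTT was added for 3 h; formazan was dissolved in DMSO and read at 570 nm. IC50 came from dose–response curves. Index = IC50(mammalian)/IC50(Pf 3D7, SYBR Green assay).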

Plasmodium falciparum [24] = assay: Induction of apoptosis in ring stage chloroquine-sensitive Plasmodium falciparum 3D7 assessed as disruption of mitochondrial membrane potential at 10 uM by JC-1 staining; type: functional, organism-based; in short: as §6
Plasmodium falciparum [25] = assay: Reduction in parasitemia of chloroquine-sensitive Plasmodium falciparum 3D7 trophozoites at 10 uM after 48 hrs by Giemsa staining; type: functional, organism-based
[26] = Therapeutic index, ratio of IC50 for […] cells to IC50 for ring stage chloroquine-sensitive Plasmodium falciparum 3D7; type: cell-based; conditions: mouse, read-out: Ratio IC50; in short: as §7
Plasmodium falciparum [27] = assay: Induction of apoptosis in ring stage chloroquine-sensitive Plasmodium falciparum 3D7 assessed as nuclear condensation at 10 uM at 24 hrs by Giemsa staining
Plasmodium falciparum [28] = assay: Induction of apoptosis in chloroquine-sensitive Plasmodium falciparum 3D7 trophozoites assessed as nuclear condensation at 10 uM at 18 hrs by Giemsa staining; type: functional, organism-based
Plasmodium falciparum [29] = assay: Growth inhibition of ring stage chloroquine-sensitive Plasmodium falciparum 3D7 at 10 uM treated for 24 hrs followed by washout measured after 72 hrs by Giemsa staining; type: functional, organism-based
In short: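 Synchronized 3D7 ring cultures were exposed for 18, 24 or 48 h, then washed free of drug. Cultures were kept under normal conditions to 96 h total. Giemsa-stained thin smears were read by counting 3000 cells; inhibition is relative to the matching drug-free control.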

Plasmodium falciparum [30] = assay: Growth inhibition of ring stage chloroquine-sensitive Plasmodium falciparum 3D7 at 10 uM treated for 48 hrs following washout incubated for 48 hrs in drug free medium by SYBR green 1-based fluorescence assay; type: functional, organism-based; in short: as §5

COc1cc(OC)c(OC)cc1/C=C/C(=O)c1ccc(/C=C/c2cc(OC)c(OC(C)=O)c(OC)c2)cc1
growth inhibition (GI) (Plasmodium falciparum [1]): inactive
growth inhibition (GI) (Plasmodium falciparum [2]): inactive
IC50 (Plasmodium falciparum [3]): 2.2 µM
IC50 (Plasmodium falciparum [4]): 2.2 µM
Ratio IC50 [5]: 0.9
IC50 [6]: 25 µM
Activity (Plasmodium falciparum [7]): Active
Activity (Plasmodium falciparum [8]): Active
Activity (Plasmodium falciparum [9]): Active
IC50 (Plasmodium falciparum [10]): 1.98 µM
Activity (Plasmodium falciparum [11]): Active
growth inhibition (GI) (Plasmodium falciparum [12]): Active
Activity (Plasmodium falciparum [13]): Active
growth inhibition (GI) (Plasmodium falciparum [14]): Active
inhibition (Plasmodium falciparum [15]): inactive
Activity (Plasmodium falciparum [16]): Active
inhibition (Plasmodium falciparum [17]): inactive
growth inhibition (GI) (Plasmodium falciparum [18]): Active
Activity (Plasmodium falciparum [19]): Active
growth inhibition (GI) (Plasmodium falciparum [20]): inactive
Ratio IC50 [21]: 1
Activity (Plasmodium falciparum [22]): inactive
selectivity ratio [23]: > 45.5
Activity (Plasmodium falciparum [24]): Active
Activity (Plasmodium falciparum [25]): Active
selectivity ratio [26]: > 45.5
Activity (Plasmodium falciparum [27]): Active
Activity (Plasmodium falciparum [28]): Active
growth inhibition (GI) (Plasmodium falciparum [29]): Active
growth inhibition (GI) (Plasmodium falciparum [30]): Active
